# Screening results (PubChem)
# pCIP destab – lowers stability of the mouse p/CIP coactivator protein. Q05BA5. F442A p/CIP-EGFP cells, EGFP fluorescence, 16 h. decrease of EGFP signal, % at 10 µM. hit rate 0.01% among 290,000. AID 1984;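 active = EGFP signal decrease of at least 30% at 10 µM or well 3 SD below plate mean, unless failing retest; inactive = the rest, including hits failing retest or dose response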
# AI-2 QS modul – Vibrio harveyi AI-2 quorum sensing modulation | hit rate 0.4% among 300,000 | Vibrio harveyi JMH597 AI-2 luminescence/OD600 ratio, 9 h; stronger effect = lower value; strain lacks LuxN and CqsS sensors; 0 = neutral-control median | AID 2094 | activity change, % at 7.5 µM; in the data active = activity change below about -75%, passing the limit was not always enough;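 note: luminescence divided by OD600 gain over 9 h not by final OD600 alone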
# UBC13 polyUb – blocks human UBC13 polyubiquitin chain formation | P61088 | TR-FRET | inhibition, % at 20 µM | hit rate 0.47% among 330,000 | AID 485273; in the data active = inhibition above about 45%, passing the limit was not always enough
# PP1 counter – counter-screen for PP5 inhibitors: inhibitors of human PP1-alpha | inhibition, % at 6.7 µM | hit rate 0.9% among 320,000 | AID 2235 | purified PP1alpha, OMFP fluorescence;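 active = inhibition above the mean inhibition of all tested compounds plus 3 SD, computed separately for each screening campaign, cut at about 15% in these data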
# T cruzi inh – T. cruzi replication inhibition; T. cruzi beta-gal in NIH3T3, luminescence, 90 h; inhibition, % (concentration not given with the values); hit rate 1.4% among 300,000;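 active = mean inhibition across valid replicates above about 55%, limit read from the data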;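 note: signal also drops with host cell toxicity which is not excluded here; higher percent means less beta-gal luminescence so fewer parasites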
#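 Read-out: Parasite load inhibition, % | Test system: Mouse NIH/3T3 fibroblasts infected with β-gal-expressing T. cruzi Tulahuen C4 | Amount: 5,000 cells/well | Medium: DMEM, 2% fetal bovine serum | Signal: GalScreen β-gal luminescence, detergent lysis, 60 min | Timing: 3 h attach, ≥90 h co-culture | Also added: Tulahuen C4 trypomastigotes, 5000/well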
# PP1 inh confirm – confirmation of human PP1 phosphatase inhibitors | shares compounds with PP1 counter | hit rate 52% among 1,900 | purified PP1alpha, OMFP substrate fluorescence | AID 2358 | inhibition, % at 6.7 µM;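 active = mean PP1 inhibition above a set limit taken from the earlier primary screen, cut at about 15% in these data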
# PP5 counter – PP5 phosphatase inhibition, counter-screen for PP1 inhibitors; purified PP5c, OMFP fluorescence; hit rate 4% among 1,900; shares compounds with PP1 counter; inhibition, % at 6.7 µM;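 active = mean PP5 inhibition over triplicate wells above about 9.5% taken from the earlier PP1 screen, limit read from the data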
# Casp3 counter – caspase-3 inhibition (UBC13 counter-screen) | inhibition, % at 20 µM | Recombinant caspase-3, Caspase-Glo 3/7 luminescence, 60 min | hit rate 4% among 1,400 | shares compounds with UBC13 polyUb | AID 488856;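 active = mean inhibition across replicates above about 26%, limit read from the data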
# UBC13 confirm – human UBC13 polyubiquitin inhibition, confirmed. shares compounds with UBC13 polyUb. UBC13 polyubiquitination, TR-FRET, biochemical. inhibition, % at 10 µM. hit rate 68% among 1,400; in the data active = inhibition above about 45%
# A number is an active result; - = inactive; ? = inconclusive; . = no result given. This is a sample that favours compounds with a hit; in the whole collection about 2.8% have one here.
SMILES,pCIP destab,AI-2 QS modul,UBC13 polyUb,PP1 counter,T cruzi inh,PP1 inh confirm,PP5 counter,Casp3 counter,UBC13 confirm
Cc1ccc(Nc2cc(C)nc(NCc3ccccc3)n2)cc1,-,-92,56,18,61,-,-,-,83
CCCCCCCC[n+]1cccc(C(=O)N(CC)CC)c1,-,-,-,-,-,.,.,.,.
CC(=O)c1sc(NC(=O)C2CCN(C(=O)c3ccc(F)cc3)CC2)nc1-c1ccccc1,.,-,-,-,-,.,.,.,.
Cc1ccc(NC(=O)/C(C#N)=C(\N)C(Cl)(Cl)Cl)nc1,-,-,-,-,-,.,.,.,.
Nc1nc(N)nc(-c2cc(C(F)(F)F)ccc2Cl)n1,.,.,51,-,.,.,.,-,-
Cc1ccc2[nH]c(CCN(C)C)c(CN3CCOCC3)c2c1,.,.,-,-,.,.,.,.,.
C#CCOCCOCCOCCNc1nc(N2CCN(C(=O)CCCCCCCCCCNC(=O)[C@@H](CCC(=O)O)n3cc(CCCCCN)nn3)CC2)nc(N2CCN(C(=O)CCCCCCCCCCNC(=O)[C@H](CCCCN)n3cc(C[C@@H](C)CC)nn3)CC2)n1,.,.,120,18,.,-,-,-,124
O=C(/C=C/c1cccc(C(F)(F)F)c1)OCC(=O)N1CCN(c2ccccc2)CC1,.,.,-,.,.,.,.,.,.
O=S(=O)(NCC(c1cccnc1)N1CCN(Cc2ccccc2)CC1)c1ccc(F)cc1 (stereo unspecified),-,-,-,-,-,.,.,.,.
CC(C)c1nc(C(N)=O)c2[nH]c(=O)n(-c3ccc(F)cc3)c2n1,-,-,-,-,-,.,.,.,.
C#CCOCCOCCOCCNc1nc(N2CCN(C(=O)CCCCCCCCCCNC(=O)[C@@H](CCSC)n3cc(CCO)nn3)CC2)nc(N2CCN(C(=O)CCCCCCCCCCNC(=O)[C@H](CCC(=O)O)n3cc(CCCCCN)nn3)CC2)n1,.,.,102,18,.,37,-,-,77
Cc1cc(C)cc(Oc2coc3cc(O)ccc3c2=O)c1,-,-,-,-,-,.,.,.,.
N/C(=N\OC(=O)CCCc1ccccc1)c1ccccc1Cl,-,-,-,-,-,.,.,.,.
C#CCOCCOCCOCCNc1nc(N2CCN(C(=O)CCCCCCCCCCNC(=O)[C@@H](CCSC)n3cc(CCO)nn3)CC2)nc(N2CCN(C(=O)CCCCCCCCCCNC(=O)[C@H](CO)n3cc(CCCCCN)nn3)CC2)n1,.,.,118,49,.,49,-,-,123
Cc1ccc(S(=O)(=O)CC(=O)c2ccc([N+](=O)[O-])cc2)cc1,-,-,-,-,-,.,.,.,.
Cc1ccc(Cn2cc(C(=O)c3ccc(F)cc3)c(=O)c3cc4c(cc32)OCCO4)cc1,-,-,45,-,-,.,.,-,?
Cc1cc(C)c2nc(-c3ccccn3)cc(C(=O)n3cccn3)c2c1,-,-,45.3,-,-,.,.,-,-
Oc1ccccc1Nc1nc(NCc2ccccc2)c2ccccc2n1,-,-,50,19,-,-,-,-,49
CCN1CCN(Cc2ccc(NC(=O)c3cc(NC(=O)c4cncc(-c5ccc(C#N)cc5)c4)cc(OC)c3)cc2C(F)(F)F)CC1,-,-,118,51,-,-,-,-,126
COc1ccccc1NC(=O)c1c(N=Cc2ccccc2O)cnn1C,-,-,87,-,-,.,.,-,96
Cn1nc(N)c2c(-c3ccccc3)c(C#N)c(N)nc21,-,-,59,-,-,.,.,-,59
CCOc1ccc(Nc2nc(NCC3CCCO3)c3ccccc3n2)cc1 (stereo unspecified),-,-,66.3,-,-,.,.,-,86.2
COc1ccc(OCc2cc(C(=O)N(C)Cc3cc(C4CC4)n[nH]3)no2)c(Cl)c1,-,-,-,-,-,.,.,.,.
Cc1cccc(N2CCN(S(=O)(=O)c3ccc(S(=O)(=O)N4CCCC4)cc3)CC2)c1C,-,-,-,-,-,.,.,.,.
O=C(NCc1cccnc1)/C(=C/c1ccc(-c2cccc(Cl)c2)o1)S(=O)(=O)c1ccccc1,-,-,-,-,-,.,.,.,.
SMILES,pCIP destab,AI-2 QS modul,UBC13 polyUb,PP1 counter,T cruzi inh,PP1 inh confirm,PP5 counter,Casp3 counter,UBC13 confirm
Cc1ccc2c(c1)c1c3n2CCN(C(=O)CN2CCN(C)CC2)C3CCC1 (stereo unspecified),-,-,-,-,-,.,.,.,.
CCCCCc1cc(=O)oc2c(C(CCN3CCCC3)c3cc(OC)c(OC)c(OC)c3)c(OC)cc(OC)c12 (stereo unspecified),-,-,80.3,-,-,.,.,-,73.4
FC(F)(F)c1cc(CCN2CCNC[C@@H]2CC2CCCCC2)cc(C(F)(F)F)c1,.,.,87,.,.,.,.,-,97
COc1ccc(CNC[C@@H](CCCCN(C)Cc2ccc(OC)cc2)N2C[C@H](c3ccccc3)N(CCc3ccc(Cl)c(Cl)c3)C(=O)C2=O)cc1,-,-,93,39,-,-,-,-,74
CCOC(=O)C1(Cc2cccc(OC)c2)CCCN(Cc2cc(C(C)C)n[nH]2)C1 (stereo unspecified),-,-,-,-,-,.,.,.,.
CC(C)C(OC(=O)Cn1nnc2ccccc21)C(=O)NC1CCCC1 (stereo unspecified),-,-,-,-,-,.,.,.,.
CCN(CC)CCOC(=O)c1ccc(N/C=C(/C#N)c2nc(-c3ccc(OC)c(OC)c3)cs2)cc1,-,-,117,66,-,35,-,-,138
COc1ccc(CC(=O)NCC(=O)N/N=C/c2sccc2C)cc1,-,-,-,-,-,.,.,.,.
COCCN1CC(CNC(=O)c2cc(COc3ccccc3SC)on2)CC1=O (stereo unspecified),-,-,-,-,-,.,.,.,.
